Assay outcomes (PubChem)
Sampled rows, rich in hits. Any-hit rate of the full collection: about 3.7%.
Kir21 inh – Kir2.1 (mouse) channel inhibition | 310,000 tested, 0.85% active | B-score at 10 µM | P35561 | HEK293-Kir2.1, FluxOR thallium flux fluorescence; stronger effect = lower value;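 active = fluorescence ratio B-score at or below minus 3 SD of library scores, with starting-brightness B-score within 2 SD, cut at about -4.2 in these data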;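 note: channel flux triggered by added potassium and thallium sulfate stimulus; B-score of peak minus minimum fluorescence over baseline after thallium stimulus; more negative B-score means stronger Kir2.1 block with less thallium influx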
Target sequence (P35561 whole entry, looked up): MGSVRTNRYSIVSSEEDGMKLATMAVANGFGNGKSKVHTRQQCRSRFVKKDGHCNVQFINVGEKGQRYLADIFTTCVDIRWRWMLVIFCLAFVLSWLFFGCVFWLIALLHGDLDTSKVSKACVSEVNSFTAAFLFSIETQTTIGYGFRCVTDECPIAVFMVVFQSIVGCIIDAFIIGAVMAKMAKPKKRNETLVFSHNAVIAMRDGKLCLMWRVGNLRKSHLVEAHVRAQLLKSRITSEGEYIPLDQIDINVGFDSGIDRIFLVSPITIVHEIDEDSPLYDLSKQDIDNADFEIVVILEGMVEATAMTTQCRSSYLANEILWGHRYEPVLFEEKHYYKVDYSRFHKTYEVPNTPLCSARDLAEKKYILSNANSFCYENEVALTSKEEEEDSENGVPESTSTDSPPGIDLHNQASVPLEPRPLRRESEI
hERG rescue – hERG (human) protection from proarrhythmic block. activation (rescue from dofetilide block), less the hit threshold, % at 10 µM. AID 1511. Q12809. 310,000 tested, 0.51% active. CHO-hERG, FluxOR thallium flux, dofetilide IC70 present;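 active = activation above the mean of controls blocked by dofetilide plus 5 SD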;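 note: thallium influx through hERG after potassium depolarization seen as dye fluorescence rise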
KCNK3 block – human KCNK3 channel inhibition, primary screen. O14649. CHO-KCNK3 thallium flux, FluxOR fluorescence; stronger effect = lower value. B-score at 10 µM. 340,000 tested, 0.84% active. AID 602410;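 active = B-score under library mean minus 4 SD, starting fluorescence ratio at most library mean plus 5 SD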;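 note: more negative B-score means stronger inhibition of thallium flux through KCNK3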
KCNQ1 block – blocks the human KCNQ1 potassium channel | CHO-K1 KCNQ1, FluxOR thallium flux fluorescence; stronger effect = higher value | 310,000 tested, 1.3% active | AID 2642 | B-score at 10 µM | P51787;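 active = compounds whose thallium flux B-score, printed positive for inhibition, exceeds three library SD while starting fluorescence stays within three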;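 note: channel opened by potassium depolarization with thallium stimulus after 20 min compound exposure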
KCNQ1 act – potentiators or activators of human KCNQ1 potassium channel; CHO-K1 KCNQ1, thallium flux FluxOR fluorescence; stronger effect = higher value; B-score at 10 µM; 310,000 tested, 0.35% active; AID 2648;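 active = fluorescence ratio B-score, a plate-corrected score, at least three library SD, with initial intensity B-score within 5 SD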
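System: Stable KCNQ1 CHO-K1 line | Incubation: 90 min dye loading and 20 min compound exposure, both at room temperature | Measure: Ratio B score | Medium: Assay buffer for compound exposure, DMSO matched across wells | Compound dosing: Single-concentration screen | Probe or stimulus: K+/Tl+ depolarizing stimulus | Measured by: Kinetic FluxOR fluorescence, 10 s baseline plus 110 s post-stimulus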
KCNK9 inh – human KCNK9 channel inhibition; B-score at 10 µM; HEK293 KCNK9, FluxOR thallium flux fluorescence; stronger effect = lower value; Q9NPC2; 310,000 tested, 1.2% active;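 active = ratio B-score over 3 SD below the library mean, with starting fluorescence within 5 SD of its mean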;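 note: negative B-score means less thallium flux so channel inhibition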
Numbers stand for hits; . = inactive; / = not tested or not shown.

SMILES	Kir21 inh	hERG rescue	KCNK3 block	KCNQ1 block	KCNQ1 act	KCNK9 inh
CN(Cc1ccccc1)C(=O)COc1ccccc1Cl	.	.	.	.	.	.
CCC1CCCCN1c1nc(-c2cccc(OC)c2O)nc2ccccc12 (stereo not given)	.	.	.	.	.	-7.64
CCOC(=O)c1cccc2c(=O)c(C(=O)c3ccc(Cl)cc3)c(C(=O)OC)[nH]c12	.	.	.	.	.	.
Cc1ccccc1C(=O)Nc1ccc(-c2nc3ccc(C(=O)c4ccccc4)cc3[nH]2)cc1	.	.	.	6	.	.
NS(=O)(=O)c1ccc(N2N=C(c3ccccc3)CC2c2ccc(F)cc2)cc1 (stereo not given)	.	.	.	6	.	-7.7
COc1ccc2[nH]cc(CCNS(=O)(=O)Cc3ccccc3)c2c1	.	.	.	.	.	.
O=c1c2ccccc2c(C=NCCCN2CCOCC2)c(O)n1Cc1ccccc1	-5.82	.	.	.	.	.
Cn1nc(-c2ccc(N3CCOCC3)c(NS(=O)(=O)c3ccc(Cl)cc3)c2)c2ccccc2c1=O	/	/	-10	/	/	/
Cc1ccc([N+](=O)[O-])c2c1C(N1CC(C)OC(C)C1)C(C)(C)O2 (stereo not given)	.	5.4	.	.	.	.
COc1cccc(NC(=O)CN(C)C(=O)CCNS(=O)(=O)c2ccc(C)cc2)c1	/	/	.	/	/	/
CC(C)C(Cl)=NOC(=O)Nc1ccc(S(N)(=O)=O)cc1	/	/	.	/	/	/
O=S(=O)(Nc1ccc(S(=O)(=O)Nc2ncccn2)cc1)c1ccc(Cl)cc1	.	.	.	.	.	.
Cc1cc(C=O)c2c(c1)C=CC1(Oc3ccccc3C(=O)N1C)O2 (stereo not given)	.	20.7	/	.	.	.
O=S(=O)(c1ccc(F)cc1)c1snnc1-c1ccccc1	-15	.	.	.	.	.
CC(=O)NNC(=S)NC(=O)C(c1ccccc1)c1ccccc1	.	.	.	.	.	.
CN(C(=O)C1CCCN1S(=O)(=O)c1ccc(Cl)cc1)c1ccccc1 (stereo not given)	/	/	.	/	/	/
O=C(Cc1cccc(NC(=O)C2CCCN(C(=O)CCc3ccccc3)C2)c1)Nc1cccc(C(=O)N2CCCCC2)c1 (stereo not given)	/	/	.	/	/	/
CCc1ccc(NC(=O)C(=O)NNC(=O)c2cccc(OC)c2)cc1	.	38	.	.	76	.
CCOC(=O)c1c(-c2ccccc2)c2cc(OC)ccc2n1CCCN(C)C	-7	.	.	.	.	.
CSc1nc(-c2cccs2)c(C#N)c(=O)[nH]1	.	.	.	.	.	.
O=C(Nc1ccc(Cl)c(Cl)c1)Nc1ccc(Br)cc1F	.	.	.	7	.	.
CCCc1nc2c(s1)CCc1onc(-c3ccc(Cl)cc3)c1-2	.	.	.	.	.	-7.1
N#Cc1nc(COc2ccc(Cl)cc2Cl)oc1N1CCN(c2ccccc2)CC1	.	.	.	.	.	-6.6
Cc1cc(NS(=O)(=O)c2ccc(Nc3nc(-c4sc(NC(=O)c5ccccc5)nc4C)cs3)cc2)no1	-4.3	.	/	7	.	.
Cc1ccc(C(=O)NCc2ccccn2)cc1S(=O)(=O)N1CCOCC1	/	/	.	/	/	/
SMILES	Kir21 inh	hERG rescue	KCNK3 block	KCNQ1 block	KCNQ1 act	KCNK9 inh
Cc1ccc2c(CN(C)Cc3ccc(Cl)cc3Cl)cc(=O)oc2c1	.	.	.	.	.	.
CC(C)Cn1c(CCC(N)=O)nnc1SC(C)C(=O)Nc1ccc2c(c1)OCO2 (stereo not given)	/	/	.	/	/	/
CCC(C)(C)C1CCC2(CC1)NC(=O)N(CC(=O)N1CCN(S(=O)(=O)c3cc(C)ccc3C)CC1)C2=O (stereo not given)	.	.	.	.	.	.
CCCCOc1ccccc1C(=O)NNC(=S)NC(=O)c1ccccc1[N+](=O)[O-]	.	.	.	.	.	.
C=CCN(CC=C)C(=S)NC(=O)c1ccc(-c2ccccc2)cc1	.	.	.	.	15	.
Cc1ccc(C(=O)OCC(=O)N(C)c2ccccc2)cc1C	.	.	.	.	11	.
COc1ccc(S(=O)(=O)Nc2cc(S(=O)(=O)N3CCOCC3)ccc2OC)cc1	/	/	.	/	/	/
Cc1nn(-c2nc3ccccc3[nH]2)c(=O)c2ccccc12	.	.	.	.	.	.
Cc1noc(C)c1S(=O)(=O)NCc1cccc(Cl)c1	/	/	-11	/	/	/
COc1ccc(N(Cc2cc3ccccc3[nH]c2=O)S(=O)(=O)c2ccc(OC)cc2)cc1	.	.	.	.	.	-7.2
